In ChEMBL document CHEMBL1123723, “S-[(N,N'-diarylamidino)methyl] diethyldithiocarbamates and related amides as potential radioprotectants” (J Med Chem, 1987) one finds MST, LD50 and survival data, which are given here for ten molecules.

For series [1], the species on record is Mus musculus. Description: Antiradiation evaluation test was carried out in mice and mean survival time(MST) for mice that died over a 30 day period was determined. The format is functional. The essentials: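 Mice (strain "H", both sexes, 23-25 g, 20 per group) were given the drug as a methylcellulose/Tween-80 suspension and exposed to 800-rad X-rays at 96 rads/min alongside untreated controls. The value is the mean survival time of the mice that died within the 30-day observation period.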

Series [2] in a line: Antiradiation evaluation test was carried out in mice and lethal dose for antiradiation effect at 800 rads was evaluated by the x-ray. The format is ADME, organism-based. The note with it: mouse, in vivo.
Series [3] has as its system Mus musculus. The experiment in a line: Antiradiation evaluation test was carried out in mice and percent of survival of animals after 30-day was determined at lowest dose of 340 mg/kg required for the highest survival rate. The format is functional. The settings on record: 720 h.
Series [4] concerns Mus musculus. The experiment in a line: Antiradiation evaluation test was carried out in mice and percent of survival of animals after 30-day was determined at lowest dose of 210 mg/kg required for the highest survival rate. The format is functional. The note with it: 720 h.
In series [5] the test system is Mus musculus. The experiment in a line: Antiradiation evaluation test was carried out in mice and percent of survival of animals after 30-day was determined at lowest dose of 250 mg/kg required for the highest survival rate. The format is functional. The note with it: 720 h.
Series [6] has as its system Mus musculus. Description: Antiradiation evaluation test was carried out in mice and percent of survival of animals after 30-day was determined at lowest dose of 150 mg/kg required for the highest survival rate. The format is functional. The settings on record: 720 h.
The test system of series [7] is Mus musculus. Description: Antiradiation evaluation test was carried out in mice and percent of survival of animals after 30-day was determined at lowest dose of 280 mg/kg required for the highest survival rate. The format is functional. The note with it: 720 h.
Series [8] relates to Mus musculus. Description: Antiradiation evaluation test was carried out in mice and percent of survival of animals after 30-day was determined at lowest dose of 360 mg/kg required for the highest survival rate. The settings on record: 720 h. The format is functional.
The test system of series [9] is Mus musculus. The experiment in a line: Antiradiation evaluation test was carried out in mice and percent of survival of animals after 30-day was determined at lowest dose of 125 mg/kg required for the highest survival rate. The settings on record: 720 h. The format is functional.

`CCN(CC)C(=S)SC/C(=N\c1ccc(OC)cc1)Nc1ccc(OC)cc1` came in with an MST in series [1] of 14.3 days. Further, in series [2], the LD50 was 1370 mg/kg. Besides, the survival at 340 mg/kg in [3] stood at 60%.

For the molecule `CCOc1ccc(N/C(CSC(=S)N(CC)CC)=N/c2ccc(C)cc2)cc1`, the MST in series [1] worked out at 10.5 days. This molecule came in with an LD50 in series [2] of 850 mg/kg. In series [4], the survival at 210 mg/kg came to 25%.

In series [5], `CCN(CC)C(=S)SC/C(=N\c1ccc(C)cc1)Nc1ccc(OC)cc1` came in with a survival at 250 mg/kg of 40%. In series [1], this molecule gave an MST of 9.8 days. The same molecule yielded an LD50 in [2] of 970 mg/kg.

In series [6], `CCN(CC)C(=S)SC/C(=N\c1ccccc1)Nc1ccccc1` displayed a survival at 150 mg/kg of 5%. In [1], this molecule gave an MST of 8.1 days. The molecule further came in with an LD50 in [2] of 840 mg/kg.

The molecule `CCN(CC)C(=S)SC/C(=N\c1ccc(C)cc1)Nc1ccc(C)cc1` returned an MST in series [1] of 6.1 days. The LD50 in series [2] turned out to be 970 mg/kg. Besides, the survival at 210 mg/kg in series [4] was found to be 0%.

As for `CCOc1ccc(N/C(CSC(=S)N(CC)CC)=N/c2ccc(OC)cc2)cc1`, the MST in [1] turned out to be 13.5 days. Further, in series [2], the LD50 was 1270 mg/kg. For the same molecule, in series [7], the survival at 280 mg/kg is 60%.

In the case of `CCOc1ccc(/N=C(\CSC(=S)N(CC)CC)Nc2ccc(OCC)cc2)cc1`, the MST in series [1] came out at 13.5 days. The LD50 in [2] was found to be 1240 mg/kg. In series [8], the survival at 360 mg/kg came to 70%.

Molecule `CCOc1ccc(N/C(CSC(=S)N(CC)CC)=N/c2ccccc2)cc1` returned a survival at 150 mg/kg in series [6] of 35%. The molecule further showed an MST in series [1] of 9.1 days. The LD50 in [2] came out at 800 mg/kg.

For the molecule `CCN(CC)C(=S)SC/C(=N\c1ccccc1)Nc1ccc(OC)cc1`, the survival at 150 mg/kg in series [6] was determined as 10%. The MST in series [1] came out at 10.8 days. In series [2], this molecule had an LD50 of 780 mg/kg.

`CCN(CC)C(=S)SC/C(=N\c1ccccc1)Nc1ccc(C)cc1` had an MST in series [1] of 9.6 days. The LD50 in series [2] came out at 720 mg/kg. The survival at 125 mg/kg in [9] came out at 10%.
